# Measured values of several laboratories.
# Lines come from different studies, so protocols differ. pEC50, pKi: −log10 of the molar value.
# Target: Cannabinoid receptor 1 (CNR1, Homo sapiens, UniProt P21554)
Compound,observed,mode,technique,notes,endpoint,value
CCCCC/C=C\C/C=C\C/C=C\C/C=C\CCCC(=O)N[C@H](C)CO,ligand displacement,,radioligand,cell membranes,pKi,7.70
CCCCCc1cc(O)c(C/C=C(\C)CCC2OC2(C)C)c(O)c1 (centres unmarked),ligand displacement,,radioligand,cell membranes,pKi,< 5.00
CCOC(=O)C(CCCOC)NC(=O)c1ccc(C2CC2)c(Cc2ccc(F)cc2)n1 (centres unmarked),ligand displacement,,radioligand,cell membranes,pKi,7.00
CC(C)C(NC(=O)c1nn(Cc2ccc(F)cc2)c2ccccc12)C(N)=O (centres unmarked),calcium signal,agonist,,,pEC50,8.46
Cc1ccc(OC(C)(C)C(=O)N[C@@H](C)[C@@H](Cc2ccc(OCCF)cc2)c2cccc(C#N)c2)nc1,ligand displacement,,radioligand,,pKi,10.00
CCCCCn1cc(C(=O)C2C(C)(C)C2(C)C)c2ccccc21,GTPγS binding,agonist,radiometric,cell membranes,pEC50,7.01
CCCCCc1cc(O)c(C/C=C(\C)CCC=C(C)C)c(O)c1C(=O)O,ligand displacement,,radioligand,cell membranes,pKi,5.34
CC/C(=C(\c1ccc(O)cc1)c1ccc(OCCN(C)C)cc1)c1ccccc1,cAMP,antagonist,,,Kb,1600 nM
CCOC(=O)[C@](CC)(CCC[S+]([O-])CCOCCOCCNC(=O)OC(C)(C)C)NC(=O)c1ccc(C2CC2)c(Cc2ccc(F)cc2)n1 (some centres unmarked),ligand displacement,,radioligand,cell membranes,pKi,6.49
CCCCCc1cc2c(c(O)c1C(=O)O)C1C=C(C)CCC1C(C)(C)O2 (centres unmarked),ligand displacement,,radioligand,cell membranes,pKi,5.89
CCOC(=O)[C@H](CSC)NC(=O)c1ccc(C2CC2)c(Cc2ccc(F)cc2)n1,ligand displacement,,radioligand,cell membranes,pKi,7.72
CCCCCn1nc(C(=O)N[C@H](C(N)=O)C(C)C)c2ccccc21,calcium signal,agonist,,,pEC50,8.44
C=C(C)[C@@H]1CCC(C)=C[C@H]1c1c(O)cc(CCC)cc1O,ligand displacement,,radioligand,cell membranes,pKi,6.30
CCOC(=O)C(CC)(CCCSCCOCCOCCNc1ccc([N+](=O)[O-])c2nonc12)NC(=O)c1ccc(C2CC2)c(Cc2ccc(F)cc2)n1 (racemic),ligand displacement,,radioligand,cell membranes,pKi,6.42
